97 compounds from ChEMBL document CHEMBL4513216, “Probing the Open Global Health Chemical Diversity Library for Multistage-Active Starting Points for Next-Generation Antimalarials” (ACS Infect Dis, 2020) can be followed below.

This data set in a line: Toxicity liver stage against HepG2, at 10uM. The class given is cell-based. Also on record: test concentration 10 uM, cell line HepG2-A16-CD81EGFP. To be noted: human, HepG2-A16-CD81EGFP cells; read-out: INHIBITION
Put shortly:
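Uninfected HepG2-A16-CD81EGFP cells, 3 × 10^3 per well, 1536-well, plated on prespotted compound at 10 μM final, parasite-free screening media added to match infected plates; puromycin 10 μM positive, DMSO 0.5% negative; run in parallel with 48 h PbLuc assay at 37 °C, 5% CO2; viability by CellTiter-Glo luminescence, normalized to controls.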
For `O=C(c1cc(F)cc(Cl)c1)N1C[C@H]2CC[C@@H](C1)N(Cc1ccccc1)C2`, the cytotoxicity at 10 µM was -128%. Take `Cc1nc(CN2CCN(c3ccc(Cl)cn3)CC2)no1`: the cytotoxicity at 10 µM stood at 1.3%. The result for `O=C(Nc1ccc2c(c1)OCO2)c1ccc(N2CCCC2)nn1` reads 54.7%; that for `Cc1nnc(CN2CCC(Oc3ccc(F)cc3)CC2)o1`, -11.8%. The result for `Cc1cncc(NCC(O)c2ccco2)n1` (configuration not stated) reads 5.58%; that for `O=C1CO[C@@H]2CN(CC3CCOC3)C[C@H]2N1Cc1cccc(F)c1` (some centres not stated), -73.5%; that for `CC1(CO)COC(Cc2ccc(Cl)cc2)=N1` (configuration not stated), 12.6%. The result for `Cc1nn(C)c(Cl)c1C(=O)NCC1(C(N)=O)CCOCC1` reads 1.64%; that for `CCOc1ccccc1C(C(=O)O)N(C)Cc1nc(C)c[nH]1` (configuration not stated), -5.18%. Regarding `Cn1cc(Cl)c(CN2CCn3nc(C(=O)N4CCCC4)cc3C2)n1`, the cytotoxicity at 10 µM came to 2.42%. As to `O=C(CCCc1ncc(-c2ccccc2)o1)N1CCN(CCO)CC1`, the cytotoxicity at 10 µM is -4.69%.

With `O=C(O)c1cccc(CN2CCC(c3ccnc4ccnn34)CC2)c1`, the cytotoxicity at 10 µM was -16.2%.

With `CC(NCC(F)(F)F)c1ccc(S(C)(=O)=O)c(F)c1` (configuration not stated), the cytotoxicity at 10 µM came to 1.79%. The figure for `Cc1noc(C)c1CN1CC[C@@H]2O[C@@H](COCC(C)C)CC[C@@H]21` is -0.125%; for `CC(C)C(C(=O)N(C)C)c1cccc(Cl)c1` (configuration not stated) it is 6.14%; for `CC1CCN(S(=O)(=O)N2C[C@H](c3ccccc3)[C@@H](N)C2)CC1` it is -12.1%. The figure for `Nc1ccc(-c2cnc(C3CCCN3)cn2)cn1` (configuration not stated) is 2.19%; for `O=C(CCc1n[nH]c2c1CCCC2)N1C[C@H]2CC[C@@H](C1)N(CC1CC1)C2` it is -3.73%. The result for `CN(C)c1nc2c(c(N(C)C)n1)CCN(C(=O)CN1CCC(O)CC1)C2` reads 5.31%; that for `NCC1[C@H]2CN(CCc3ccccc3)C[C@@H]12` (some centres not stated), 5.22%; that for `CC(=O)N1Cc2ccccc2CC2(CCCCN2C)C1` (configuration not stated), 3.87%. For the compound `CCc1nc(CNc2ccc(C(=O)N3CCSCC3)cc2C)no1`, the cytotoxicity at 10 µM was -6.99%. The result for `CNC(=O)COC1COC2(CCN(c3ccc(C#N)cc3)CC2)C1` (configuration not stated) reads -75.7%; that for `O=C([C@@H]1C[C@@H]2CCN(Cc3ccc4c(c3)OCO4)C[C@@H]2O1)N1CCCC1`, -2.46%.

As to `CCCOC(=O)N1CCCn2nc(C(=O)Nc3ccccc3)cc2C1`, the cytotoxicity at 10 µM amounted to 7.23%. The figure for `Cc1cnn(CC(C)NCc2ccc(C#N)cc2F)c1` (configuration not stated) is -7.44%; for `Cn1nc(C2CC2)c2c1NC(=O)CC2c1ccc(CN2CCCCC2)s1` (configuration not stated) it is -6.37%; for `CC(=O)N1CCN(Cc2c(C)ccc3ccccc23)CC(O)C1` (configuration not stated) it is 11.8%. The result for `N#Cc1c(N)nc2c(c1-c1c[nH]nc1C1CCCCC1)COCC2` reads 6.75%; that for `CC(=O)N1CCN(C(=O)NC(C)Cn2ccnc2)CC1` (configuration not stated), -1.05%.

As for `Cc1cc(C(=O)NC2CCc3c(ccc(=O)n3CC3CC3)C2)no1` (configuration not stated), the cytotoxicity at 10 µM came out at 2.62%. The figure for `CC(C)(C)NC(=O)CN1CCCN(Cc2cc(C#N)ccc2F)CC1` is -4.62%; for `Cn1nc(C(=O)NCc2ccc(Cl)cc2)c2c1CCS(=O)(=O)C2` it is 5.01%; for `Cc1ccccc1SCC(=O)Nn1cnnc1` it is -43.1%. The figure for `OC(CN1CCN(Cc2cccc(F)c2)CC1)C1CC1` (configuration not stated) is -2.45%; for `CC(C)COCCC(=O)Nc1ccc2oc(=O)n(CCN(C)C)c2c1` it is -7.59%; for `CCCc1nnc(N2CCN(c3ccccc3Cl)CC2)o1` it is 0.426%.

`Cc1cc(CN2CCN(c3ccc4nncn4n3)C(C)C2)on1` (configuration not stated): the cytotoxicity at 10 µM was 6.91%. `CCN(C)C(=O)NCC1(CN2CCOCC2)CCCCC1`: the cytotoxicity at 10 µM is -5.18%.

As to `Cn1cc(CN2CCCC(n3c(=O)oc4ccccc43)C2)cn1` (configuration not stated), the cytotoxicity at 10 µM was -0.18%. The figure for `Cc1nc(CN2CCN(C(=O)c3ccnc(N(C)C)c3)CC2)cs1` is 1.42%; for `FC1(F)CCN(Cc2cccnc2)CC12CCN(c1cnccn1)C2` (configuration not stated) it is 2.6%.

Turning to `CN(C)CCCN1CC2(CCN(C3CCCOC3)CC2)OC1=O` (configuration not stated), the cytotoxicity at 10 µM was -5%.

In the case of `Cc1ccc(NC(=O)N2CCCN(C(N)=O)CC2)s1`, the cytotoxicity at 10 µM was -6.58%. With `Cc1ccc(S(=O)(=O)NC(=O)CCOCc2ccccc2)s1`, the cytotoxicity at 10 µM is -11.2%. As for `CC(c1ccc(C(F)(F)F)cc1)N1CCN(CCS(C)(=O)=O)CC1` (configuration not stated), the cytotoxicity at 10 µM was 3.25%. As to `CCc1cc(O)nc(C2CCCN(Cc3ccncc3)C2)n1` (configuration not stated), the cytotoxicity at 10 µM was -7.05%. Take `CC(C)N(C)CC(=O)NC1CCc2nccn2C1` (configuration not stated): the cytotoxicity at 10 µM came to 17.8%. The figure for `Cc1ccc(CN2CCN(Cc3ccc(N(C)C)nc3)CC2=O)cc1C` is -2.43%; for `O=C(CCCn1cncn1)NC1(c2ccc(Cl)cc2)CCC1` it is 6.66%; for `Cc1ccccc1CC(=O)N1CCc2c(ncnc2N2CCOCC2)C1` it is -3.39%. The figure for `CC(=O)c1ccc(C(=O)NCC2Cc3ccccc3O2)s1` (configuration not stated) is 3.82%; for `O=C(c1cc(COc2ccc3c(c2)OCO3)[nH]n1)N1CCOCC1` it is -5.21%. The figure for `O=C(COCC(F)(F)C(F)F)N1CCC2(CCCN(CCO)C2=O)C1` (configuration not stated) is 8.77%. On to `CCc1ccsc1C(=O)N(C)CCc1ccncc1`, for which the cytotoxicity at 10 µM is -0.386%.

With `COc1cccc(-c2ccnc3nc(N4CCCCC4)[nH]c(=O)c23)c1`, the cytotoxicity at 10 µM amounted to 7.97%. The result for `CN1C(=O)[C@H](OC(N)=O)[C@@H](C(=O)Nc2ccccc2)C12CCNCC2` reads 2.73%; that for `Cn1c(=O)n(C)c2nc(Br)c(CC(=O)c3ccccc3)n2c1=O`, 0.9%. The figure for `Cc1ccccc1OC1CCN(C(=O)CNC(=O)N(C)C)CC1` is 9.83%; for `COc1cc(CO)ccc1OCc1nc(C(C)C)no1` it is 6.3%. With `CCOCC1CCN(C(=O)C(c2ccccc2F)N(C)C)CC1` (configuration not stated), the cytotoxicity at 10 µM was 5.06%. The figure for `CN(Cc1ccc(F)cc1)CC1(O)CCN(C(=O)c2ccn(C)n2)C1` (configuration not stated) is -6.41%; for `CC(NCC(=O)Nc1ccc(N2CCCCCC2)cc1)c1cccs1` (configuration not stated) it is 1.8%. The figure for `COc1ccc(OC)c(C(C)NS(=O)(=O)c2cnn(C)c2)c1` (configuration not stated) is -3.35%; for `CCOCCC1(CNC(=O)c2ccsc2)CCC1` it is 7.92%; for `CCOc1ccc(CN2CC[C@](C)(O)C(C)(C)C2)cn1` it is 5.88%. As to `NC(=O)Cn1ccnc1C1CCCN(Cc2nc3ccccc3s2)C1` (configuration not stated), the cytotoxicity at 10 µM was -17%. The result for `CSCCC(=O)N1CCC(c2nccn2Cc2cscn2)CC1` reads 1.41%.

For the compound `CC(c1ccc(C(=O)NCCc2nc(N)cc(O)n2)o1)N1CCCCC1` (configuration not stated), the cytotoxicity at 10 µM is -8.9%. The result for `COCCn1ccc(NC(=O)Nc2cccnc2)n1` reads -12.3%. For `Cc1ccc(-c2ccnc(NC(C)c3c(C)n[nH]c3C)n2)c(C)n1` (configuration not stated), the cytotoxicity at 10 µM was determined as 4.51%.

On to `CC1CCCN(C(=O)c2ccc(-c3ccco3)o2)C1` (configuration not stated), for which the cytotoxicity at 10 µM is 4.23%. With `N#CC1(C(=O)NCc2ccc(F)cc2)CCCC1`, the cytotoxicity at 10 µM was 7.57%.

As for `CC(C)C(=O)N1CCC(c2c(C(N)=O)sc3ccccc23)C1` (configuration not stated), the cytotoxicity at 10 µM is -2.66%.

Take `O=c1c2cc3c(cc2nnn1Cc1cccc(F)c1)OCCO3`: the cytotoxicity at 10 µM was found to be 6.39%.

`Cc1nc(O)cc(CN2CC=C(c3cnn(-c4ccccc4)c3)CC2)n1`: the cytotoxicity at 10 µM is -10.5%.

`Cc1cc(C(=O)NCc2cccnc2OC(C)C)no1`: the cytotoxicity at 10 µM is -7.37%. The figure for `O=C(CCC1CC1)N1C[C@@H](CN2CCCC2)[C@@H](CO)C1` is -4.43%; for `Nc1nc2c(c(NC(=O)Nc3ccc(Cl)c(Cl)c3)n1)CCCC2` it is -6.92%; for `Cc1cnn(CC(=O)N2CCC(c3ccn4nccc4n3)CC2)c1` it is 3.24%.

Consider `COc1ccccc1N1CCCC(NC(=O)Nc2cccnc2)C1` (configuration not stated), for which the cytotoxicity at 10 µM was 9.86%.

With `Cc1nc2ccc(C(=O)N(CCC#N)CCC#N)cc2nc1C`, the cytotoxicity at 10 µM was -12.8%. The result for `CNCc1cc(F)ccc1Oc1ccc(F)cc1` reads -1%; that for `CSCCC(O)C(=O)N(C)Cc1cnn(-c2ccc(F)cc2)c1` (configuration not stated), -5.36%; that for `CCOc1ccc(CC(=O)N2CCN(c3nccn3CC)CC2)cc1`, 11.1%. As for `CCCc1nccn1-c1ccc(C(C)O)cc1` (configuration not stated), the cytotoxicity at 10 µM was determined as 5.38%. As for `Cc1noc(C)c1S(=O)(=O)NCC(O)c1ccc2c(c1)CCO2` (configuration not stated), the cytotoxicity at 10 µM is 0.407%.

As to `COCCNC(=O)[C@H]1CN(Cc2scnc2C)C[C@H]2OCC[C@@H]12`, the cytotoxicity at 10 µM was -8.94%.

Consider `CCNC(=O)[C@@H]1C[C@@H](N)CN1Cc1ccc2cccc(Cl)c2n1`, for which the cytotoxicity at 10 µM was determined as 12.9%.

`CCOC(=O)C1CCN(C(=O)Cn2ccc3cc(Br)ccc32)CC1`: the cytotoxicity at 10 µM was -8.23%. The figure for `Cc1c(NC(=O)NC(C)CCO)cccc1OC1CCCC1` (configuration not stated) is -7.18%; for `COCC1CC2(CCN(c3cccc(C)n3)CC2)CN1C(C)C` (configuration not stated) it is -109%; for `O[C@H]1Cc2ccccc2[C@H]1Nc1ncccc1C(F)(F)F` it is 5.95%.

With `O=C(NCc1ccco1)N(CCCO)C1CCCc2ccccc21` (configuration not stated), the cytotoxicity at 10 µM is -9.53%. The figure for `Cc1cccnc1CN1CCC2(CC(Nc3ccncn3)C2)C1` (configuration not stated) is -6.36%; for `CC(CO)(NCc1noc(Cc2ccccc2)n1)C1CCCCC1` (configuration not stated) it is -17.2%. The figure for `Cc1cn2cc(-c3nc4c([nH]3)CCCNC4=O)nc2s1` is 5.48%.
